Calls of active or inactive are those of the source. No cut-off for these calls is given here.
Legend:
[1] = system: Plasmodium falciparum; experiment: Antimalarial activity against pyrimethamine/chloroquine-resistant Plasmodium falciparum W2 infected in human type A-positive erythrocytes after 48 hrs by [3H]-hypoxanthine incorporation assay; assay type: functional, cell-based
Procedure, shortened: (§1)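 Compound from 10.0 mM DMSO stock, diluted ≥1:400, then 11 concentrations in duplicate. Incubated at 37 °C under 90% N2/5% O2/5% CO2 for 48 h, then 3H-hypoxanthine added for 24 h more. CPM counted; EC50 by nonlinear regression.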

[2] = system: Plasmodium falciparum; experiment: Antimalarial activity against mefloquine/chloroquine/atovaquone/pyrimethamine-resistant Plasmodium falciparum TM90-C2B infected in human type A-positive erythrocytes after 48 hrs by [3H]-hypoxanthine incorporation assay; assay type: functional, cell-based; procedure, shortened: as §1
[3] = system: Plasmodium berghei; experiment: Antimalarial activity against Plasmodium berghei infected in human HepG2 cells after 44 hrs by luciferase assay; assay type: functional, cell-based; settings: HepG2, 44 h
Procedure, shortened: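 HepG2 cells, 75000 per well, in DMEM with 10% FBS at 37 °C, 5% CO2. 5000 Pb luciferase sporozoites from dissected mosquito salivary glands added per well for 3 h, then washed three times with PBS. Serially diluted compound added in triplicate, 44 h at 37 °C. Cells lysed, luciferase substrate added, luminescence read.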

[4] = system: J774; experiment: Cytotoxicity against mouse J774 cells after 72 hrs by CellTiter-96 aqueous one solution cell proliferation assay; assay type: cell-based; settings: J774, 72 h
Procedure, shortened: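 Compounds from 10 µg/mL or 20 µM top concentration, 1:2 serial dilutions over 11 concentrations, 72 h at 37 °C, 5% CO2. MTS-type reagent added for 4 h, absorbance read at 490 nm. IC50 by nonlinear regression.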

[5] = system: Plasmodium berghei; experiment: Antimalarial activity against blood stage form of GFP transfected Plasmodium berghei infected in mouse assessed as mouse survival day at 10 mg/kg, po administered on day 3, 4, 5 post infection by Thompson test; assay type: functional
[6] = system: Plasmodium berghei; experiment: Antimalarial activity against blood stage form of GFP transfected Plasmodium berghei infected in mouse assessed as protection against parasitemia at 10 mg/kg, po administered on day 3, 4, 5 post infection measured on day 30 by Thompson test; assay type: functional, organism-based
Procedure, shortened: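 Modified Thompson model: mice inoculated ip with 2×10^6 P. berghei (GFP)-infected red blood cells, parasitemia near 1% by day 3. […] Animals followed for 30 days; survival to day 30 with parasitemia below 1% counted as cure.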

[7] = system: Plasmodium berghei; experiment: Antimalarial activity against liver stage form of luciferase transfected Plasmodium berghei sporozoites infected in mouse assessed as inhibition of parasitemia at 50 mg/kg administered via oral gavage 1 hr post infection measured on day 9 by bioluminescence method relative to control; assay type: functional
[8] = Aqueous solubility of compound at pH 6.5; assay type: physicochemical
[9] = system: Plasmodium berghei; experiment: Antimalarial activity against liver stage form of luciferase transfected Plasmodium berghei sporozoites infected in mouse assessed as inhibition of parasitemia at 25 mg/kg administered via oral gavage 1 hr post infection measured on day 9 by bioluminescence method relative to control; assay type: functional
[10] = system: Plasmodium berghei; experiment: Antimalarial activity against liver stage form of luciferase transfected Plasmodium berghei sporozoites infected in mouse assessed as inhibition of parasitemia at 50 mg/kg, sc administered 1 hr post infection measured on day 9 by bioluminescence method relative to control; assay type: functional
[11] = system: Plasmodium berghei; experiment: Antimalarial activity against liver stage form of luciferase transfected Plasmodium berghei sporozoites infected in mouse assessed as inhibition of parasitemia at 100 mg/kg administered via oral gavage 1 hr post infection measured on day 9 by bioluminescence method relative to control; assay type: functional
[12] = system: Plasmodium berghei; experiment: Antimalarial activity against liver stage form of luciferase transfected Plasmodium berghei sporozoites infected in mouse assessed as protection against parasitemia at 100 mg/kg administered via oral gavage 1 hr post infection measured on day 30 by bioluminescence method; assay type: functional, organism-based
Procedure, shortened: (§2)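 Mice infected with luciferase-expressing P. berghei sporozoites, five per group. A single dose in PEG 400 was given orally by gavage (25, 50, 100 mg/kg) or subcutaneously (50 mg/kg) 1 h after infection. Infected untreated controls and a primaquine drug control were included. Whole-animal imaging was done 5 min after ip D-luciferin (100 mg/kg) under isoflurane, at 44 h and days 6, 9 and 13. Survival/cure followed to day 30.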

[13] = system: Plasmodium berghei; experiment: Antimalarial activity against liver stage form of luciferase transfected Plasmodium berghei sporozoites infected in mouse assessed as protection against parasitemia at 25 to 100 mg/kg administered via oral gavage 1 hr post infection measured at 44 hrs by bioluminescence method; assay type: functional, organism-based; procedure, shortened: as §2
[14] = system: Plasmodium berghei; experiment: Antimalarial activity against liver stage form of luciferase transfected Plasmodium berghei sporozoites infected in mouse assessed as protection against parasitemia at 25 to 100 mg/kg administered via oral gavage 1 hr post infection measured on day 6 to 13 by bioluminescence method; assay type: functional, organism-based; procedure, shortened: as §2
[15] = system: Plasmodium berghei; experiment: Antimalarial activity against liver stage form of luciferase transfected Plasmodium berghei sporozoites infected in mouse assessed as protection against parasitemia at 50 mg/kg, sc administered 1 hr post infection measured at 44 hrs by bioluminescence method; assay type: functional, organism-based; procedure, shortened: as §2
[16] = system: Plasmodium berghei; experiment: Antimalarial activity against liver stage form of luciferase transfected Plasmodium berghei sporozoites infected in mouse assessed as protection against parasitemia at 50 mg/kg, sc administered 1 hr post infection measured on day 6 to 13 by bioluminescence method; assay type: functional, organism-based; procedure, shortened: as §2
[17] = system: Plasmodium berghei; experiment: animal or person; settings: in Mus musculus, po, read-out: INH
[18] = system: Plasmodium berghei; experiment: Antimalarial activity against liver stage form of luciferase transfected Plasmodium berghei sporozoites infected in mouse assessed as protection against parasitemia at 25 to 50 mg/kg administered via oral gavage 1 hr post infection measured on day 30 by bioluminescence method; assay type: functional, organism-based; procedure, shortened: as §2
[19] = system: Plasmodium berghei; experiment: Antimalarial activity against liver stage form of luciferase transfected Plasmodium berghei sporozoites infected in mouse assessed as protection against parasitemia at 50 mg/kg, sc administered 1 hr post infection measured on day 30 by bioluminescence method; assay type: functional, organism-based; procedure, shortened: as §2
[20] = system: Plasmodium berghei; experiment: Antimalarial activity against liver stage form of luciferase transfected Plasmodium berghei sporozoites infected in mouse assessed as protection against parasitemia at 100 mg/kg administered via oral gavage 1 hr post infection measured on day 6 to 13 by bioluminescence method; assay type: functional, organism-based; procedure, shortened: as §2
[21] = system: Plasmodium berghei; experiment: Antimalarial activity against liver stage form of luciferase transfected Plasmodium berghei sporozoites infected in mouse assessed as protection against parasitemia at 100 mg/kg administered via oral gavage 1 hr post infection measured at 44 hrs by bioluminescence method; assay type: functional, organism-based; procedure, shortened: as §2

SMILES | EC50 [1] [nM] | EC50 [2] [nM] | EC50 [3] [nM] | EC50 [4] [nM] | Survival [5] | Activity [6] | also measured
COC(=O)c1c[nH]c2cc(CN3CCN(c4ccc(C(F)(F)F)cc4)CC3)ccc2c1=O | 0.32 | 120 | 16 | 11000 | <=21 day | inactive | 
COc1cc(NC(C)CCCN)c2ncccc2c1 (stereo not drawn) [PRIMAQUINE] |  |  |  |  |  |  | inhibition in vivo at 50 mg/kg [7]: > 99%
COC(=O)c1c[nH]c2cc(CN3CCN(c4ccccc4)CC3)ccc2c1=O | 1.3 | 480 | 4.7 |  |  |  | solubility [8]: ≥ 80 µM; inhibition in vivo at 25 mg/kg [9]: 65.3%; inhibition in vivo at 50 mg/kg [7]: 85.1%; inhibition in vivo at 50 mg/kg [10]: > 99%; inhibition in vivo at 100 mg/kg [11]: > 99%; Activity [12]: Active; Activity [13]: Active; Activity [14]: Active; Activity [15]: Active; Activity [16]: Active
Cc1[nH]c2cc(CN3CCN(c4ccc(F)cc4)CC3)ccc2c(=O)c1Cl | 39 | 52 |  | > 20000 | <=13 day | inactive | inhibition in vivo at 10 mg/kg [17]: 11%
O=c1c(Br)c[nH]c2cc(CN3CCN(c4ccc(F)cc4)CC3)ccc12 | 810 | > 2000 | 0.86 | > 20000 | <=13 day | inactive | inhibition in vivo at 10 mg/kg [17]: 33%
COC(=O)c1c[nH]c2cc(CN3CCN(Cc4ccc(OC)cc4)CC3)ccc2c1=O | 2.5 | 800 | 83 |  |  |  | inhibition in vivo at 25 mg/kg [9]: 49.1%; inhibition in vivo at 50 mg/kg [10]: 20.1%; Activity [18]: Active; Activity [19]: inactive; Activity [20]: Active; Activity [21]: Active
COC(=O)c1c[nH]c2cc(CN3CCN(c4ccc(F)cc4)CC3)ccc2c1=O | 1.8 | 130 | 1.1 | 2000 | <=21 day | inactive | 
